Results reported in ChEMBL document CHEMBL4390674, “Defining Structure-Functional Selectivity Relationships (SFSR) for a Class of Non-Catechol Dopamine D1 Receptor Agonists” (J Med Chem, 2019).
pEC50: −log10 of the molar value. The source made the active and inactive calls. No cut-off for these calls is given here.

Legend:
[1] = target: T1, D(1A) dopamine receptor (Homo sapiens, UniProt P21728); test: Agonist activity at recombinant human D1 receptor expressed in HEK29T cells assessed as induction of stimulatory G-protein-mediated cAMP accumulation measured after 15 mins by Glosensor-based FLIPR assay; format: functional, cell-based
Procedure, shortened: (§1)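 GloSensor-22F cAMP biosensor in HEK293T cells co-expressing human D1, seeded in DMEM + 1% dialyzed FBS; next day GloSensor reagent equilibrated ≥15 min at room temperature in HBSS/20 mM HEPES pH 7.4, then drug added in HBSS/HEPES/0.1% BSA/0.01% ascorbic acid. Luminescence read after 15 min; normalized to dopamine maximum (100%); sigmoidal fit; maximum tested 10⁻⁴ M; ≥3 experiments in triplicate.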

[2] = target: T1, D(1A) dopamine receptor; test: Agonist activity at recombinant human D1 receptor expressed in HEK29T cells assessed as induction of stimulatory G-protein-mediated cAMP accumulation measured after 15 mins by Glosensor-based FLIPR assay relative to dopamine; format: functional, cell-based; procedure, shortened: as §1
[3] = target: T1, D(1A) dopamine receptor; test: (§2) Agonist activity at recombinant C-terminal RLuc8-fused human D1 receptor expressed in HEK29T cells co-expressing N-terminal Venus-tagged beta-arrestin2 assessed as increase in beta-arrestin2 recruitment at 10^-4M measured after 15 mins in presence of coelenterazine H by BRET assay; format: cell-based
[4] = target: T1, D(1A) dopamine receptor; test: as §2, with “assay relative to dopamine” for “assay”; format: cell-based
[5] = target: T1, D(1A) dopamine receptor; test: Agonist activity at recombinant C-terminal RLuc8-fused human D1 receptor expressed in HEK29T cells co-expressing N-terminal Venus-tagged beta-arrestin2 assessed as increase in beta-arrestin2 recruitment measured after 15 mins in presence of coelenterazine H by BRET assay; format: cell-based; details: read-out: EC50
[6] = target: T1, D(1A) dopamine receptor; test: Agonist activity at recombinant C-terminal RLuc8-fused human D1 receptor expressed in HEK29T cells co-expressing N-terminal Venus-tagged beta-arrestin2 assessed as increase in beta-arrestin2 recruitment measured after 15 mins in presence of coelenterazine H by BRET assay relative to dopamine; format: cell-based
[7] = target: T1, D(1A) dopamine receptor; test: Bias factor, transduction co-efficient for agonist activity at recombinant human D1 receptor expressed in HEK29T cells assessed as induction of stimulatory G-protein-mediated cAMP accumulation to agonist activity at recombinant C-terminal RLuc8-fused human D1 receptor expressed in HEK29T cells co-expressing N-terminal Venus-tagged beta-arrestin2 assessed as increase in beta-arrestin2 recruitment; format: functional, cell-based
Procedure, shortened: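 Dopamine as full-agonist reference; transduction coefficients log(τ/KA) for Gs-cAMP (GloSensor) and β-arrestin2 (BRET) computed relative to dopamine and averaged across experiments; bias factor derived by Kenakin method from the difference between Gs and β-arrestin2 coefficients.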

[8] = target: T1, D(1A) dopamine receptor; test: Agonist activity at recombinant human D1 receptor expressed in HEK29T cells assessed as induction of stimulatory G-protein-mediated cAMP accumulation at 10'4M measured after 15 mins by Glosensor-based FLIPR assay; format: functional, cell-based; procedure, shortened: as §1
[9] = target: T1, D(1A) dopamine receptor; test: Agonist activity at recombinant human D1 receptor expressed in HEK29T cells assessed as induction of stimulatory G-protein-mediated cAMP accumulation at 10'4M measured after 15 mins by Glosensor-based FLIPR assay relative to dopamine; format: functional, cell-based; procedure, shortened: as §1
[10] = Cmax in Swiss albino mouse plasma at 50 mg/kg, ip measured up to 4 hrs by LC-MC/MS analysis; format: ADME, organism-based; set-up: dose 50 mg/kg, route intraperitoneal
Procedure, shortened: (§3)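 Male Swiss Albino mice (nine), 50 mg/kg i.p. in 5% NMP/5% Solutol HS-15/90% saline; plasma and brain taken from three mice per time point at 0.5, 1.5 and 4 h; brain homogenized 2:1 in ice-cold PBS pH 7.4; LC-MS/MS quantitation (LLOQ 1.01 ng/mL plasma, 3.03 ng/g brain); noncompartmental analysis.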

[11] = Cmax in Swiss albino mouse brain at 50 mg/kg, ip measured up to 4 hrs by LC-MC/MS analysis; format: ADME, organism-based; set-up: dose 50 mg/kg, route intraperitoneal; procedure, shortened: as §3
[12] = Toxicity in Swiss albino mouse at 50 mg/kg, ip measured up to 4 hrs; format: organism-based; details: in vivo
[13] = Ratio of drug level in brain to plasma in Swiss albino mouse at 50 mg/kg, ip measured up to 4 hrs by LC-MC/MS analysis; format: ADME, organism-based; procedure, shortened: as §3

T1 sequence (P21728 whole entry): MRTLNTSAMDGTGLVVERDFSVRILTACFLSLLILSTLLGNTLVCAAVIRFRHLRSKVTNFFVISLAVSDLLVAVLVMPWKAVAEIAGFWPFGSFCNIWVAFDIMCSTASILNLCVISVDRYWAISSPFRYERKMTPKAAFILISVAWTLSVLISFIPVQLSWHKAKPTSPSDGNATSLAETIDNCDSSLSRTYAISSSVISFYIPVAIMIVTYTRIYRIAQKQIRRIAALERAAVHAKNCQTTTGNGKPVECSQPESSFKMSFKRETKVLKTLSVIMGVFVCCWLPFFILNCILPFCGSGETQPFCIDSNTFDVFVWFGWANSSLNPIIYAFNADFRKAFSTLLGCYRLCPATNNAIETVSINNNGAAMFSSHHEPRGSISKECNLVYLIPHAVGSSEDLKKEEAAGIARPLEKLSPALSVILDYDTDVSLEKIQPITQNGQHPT

## Cc1cc(Oc2nccc3occc23)ccc1-c1c(C)cnnc1C
[1]
  pEC50: 8.92
[2]
  Emax: 61%
[3]
  Activity: inactive
[4]
  Emax: inactive

## FC(F)(F)c1cc(Oc2ccccn2)ccc1-c1cccc2nccn12
[1]
  pEC50: 6.57
[2]
  Emax: 65%
[3]
  Activity: inactive
[4]
  Emax: inactive

## Cc1cc(Oc2nccc3occc23)ccc1-c1cc(N)cnc1C
[1]
  pEC50: 7.89
[2]
  Emax: 67%
[5]
  pEC50: 5.96
[6]
  Emax: 64%
[7]
  fold change (FC): 1.2

## Cc1cc(Oc2nccc3occc23)ccc1-c1c(C)nc2cnccn12
[1]
  pEC50: 8.24
[2]
  Emax: 63%
[5]
  pEC50: 5.59
[6]
  Emax: 89%
[7]
  fold change (FC): 4.1

## FC(F)(F)c1cc(Oc2nccc3ccccc23)ccc1-c1cccc2nccn12
[1]
  pEC50: 7.17
[2]
  Emax: 61%
[3]
  Activity: inactive
[4]
  Emax: inactive

## FC(F)(F)c1cc(Oc2cc(N3CCCCC3)ccn2)ccc1-c1cccc2nccn12
[5]
  pEC50: < 5.00
[8]
  Activity: inactive
[9]
  Emax: inactive

## Cc1cc(Oc2nccc3[nH]ncc23)ccc1-c1c(C)ncc2nccn12
[1]
  pEC50: 8.74
[2]
  Emax: 104%
[5]
  pEC50: < 5.00

## Cc1cc(Oc2nccn3cccc23)ccc1-c1c(C)ncc2nccn12
[2]
  Emax: 83%
[6]
  Emax: 59%
[7]
  fold change (FC): 15

## COC(=O)c1cccn2c(-c3ccc(Oc4nccc5occc45)cc3C)cnc12
[1]
  pEC50: 6.00
[2]
  Emax: 44%
[3]
  Activity: inactive
[4]
  Emax: inactive

## Cc1cc(Oc2nccc3occc23)ccc1-c1cccc2nccn12
[1]
  pEC50: 8.57
[2]
  Emax: 95%
[5]
  pEC50: 6.74
[6]
  Emax: 63%
[7]
  fold change (FC): 1.3

## CCN(c1ccc(-c2c(C)ncc3nccn23)c(C)c1)c1nccc2occc12
[1]
  pEC50: 7.44
[2]
  Emax: 80%
[3]
  Activity: inactive
[4]
  Emax: inactive

## Cc1cc(Oc2nccc3occc23)cc(C)c1-c1cccc2nccn12
[3]
  Activity: inactive
[4]
  Emax: inactive
[8]
  Activity: inactive
[9]
  Emax: inactive

## Fc1cc(-c2cccc3nccn23)cc(F)c1Oc1nccc2occc12
[1]
  pEC50: 6.72
[2]
  Emax: 57%
[5]
  pEC50: < 5.00

## Cc1cc(N(C)c2nccc3occc23)ccc1-c1c(C)ncc2nccn12
[1]
  pEC50: 7.06
[2]
  Emax: 79%
[3]
  Activity: inactive
[4]
  Emax: inactive

## Cc1cc(Oc2nccc3occc23)ccc1-c1ccc(C#N)cn1
[1]
  pEC50: < 5.00
[3]
  Activity: inactive
[4]
  Emax: inactive

## Cc1cc(Oc2nccc3ccsc23)ccc1-c1c(C)ncc2nccn12
[1]
  pEC50: 9.64
[2]
  Emax: 100%
[5]
  pEC50: 7.66
[6]
  Emax: 63%
[7]
  fold change (FC): 1.9

## Cc1cc(N(c2nccc3occc23)C2CCCC2)ccc1-c1c(C)ncc2nccn12
[1]
  pEC50: 5.96
[2]
  Emax: 68%
[5]
  pEC50: < 5.00

## Cc1cc(N(c2nccc3occc23)C(C)C)ccc1-c1c(C)ncc2nccn12
[1]
  pEC50: 7.00
[2]
  Emax: 67%
[3]
  Activity: inactive
[4]
  Emax: inactive

## Cc1ncc2nccn2c1-c1ccc(Oc2nccc3occc23)c(C(F)(F)F)c1
[3]
  Activity: inactive
[4]
  Emax: inactive
[8]
  Activity: inactive
[9]
  Emax: inactive

## Cc1cc(Oc2nccc3occc23)ccc1-c1cncc(C(N)=O)c1
[1]
  pEC50: 5.89
[2]
  Emax: 59%
[3]
  Activity: inactive
[4]
  Emax: inactive

## FC(F)(F)c1cc(-c2cccc3nccn23)ccc1Oc1nccc2occc12
[3]
  Activity: inactive
[4]
  Emax: inactive
[8]
  Activity: inactive
[9]
  Emax: inactive

## Cc1cc(Oc2nccn3ccnc23)ccc1-c1c(C)ncc2nccn12
[1]
  pEC50: 6.59
[2]
  Emax: 85%
[3]
  Activity: inactive
[4]
  Emax: inactive

## Cc1cc(Oc2ccccn2)ccc1-c1c(C)ncc2nccn12
[1]
  pEC50: 6.92
[2]
  Emax: 83%
[5]
  pEC50: < 5.00

## Cc1cc(Oc2ncccc2Br)ccc1-c1c(C)ncc2nccn12
[1]
  pEC50: < 5.00
[3]
  Activity: inactive
[4]
  Emax: inactive

## Cc1c(Oc2nccc3occc23)ccc(-c2cccc3nccn23)c1C
[1]
  pEC50: 6.96
[2]
  Emax: 30%
[3]
  Activity: inactive
[4]
  Emax: inactive

## Cc1cc(Oc2cc(N3CCCCC3)ccn2)ccc1-c1c(C)ncc2nccn12
[1]
  pEC50: 6.19
[2]
  Emax: 26%
[3]
  Activity: inactive
[4]
  Emax: inactive

## FC(F)(F)c1cc(Oc2nccn3ccnc23)ccc1-c1cccc2nccn12
[1]
  pEC50: 6.74
[2]
  Emax: 54%
[3]
  Activity: inactive
[4]
  Emax: inactive

## Cc1cc(Oc2nccc3occ(C4CC4)c23)ccc1-c1c(C)ncc2nccn12
[1]
  pEC50: 7.21
[2]
  Emax: 67%
[3]
  Activity: inactive
[4]
  Emax: inactive

## FC(F)(F)c1cc(Oc2nccc3occ(C4CC4)c23)ccc1-c1cccc2nccn12
[1]
  pEC50: 6.11
[2]
  Emax: 83%
[3]
  Activity: inactive
[4]
  Emax: inactive

## Cc1ncc2nccn2c1-c1cc(F)c(Oc2nccc3occc23)c(F)c1
[1]
  pEC50: 6.85
[2]
  Emax: 66%
[3]
  Activity: inactive
[4]
  Emax: inactive

## Cc1cc(Oc2cccc3occc23)ccc1-c1c(C)ncc2nccn12
[1]
  pEC50: 7.10
[2]
  Emax: 69%
[3]
  Activity: inactive
[4]
  Emax: inactive

## Cc1ncc2nccn2c1-c1ccc(Oc2nccc3occc23)c(C)c1C
[1]
  pEC50: 7.26
[2]
  Emax: 54%
[3]
  Activity: inactive
[4]
  Emax: inactive

## FC(F)(F)c1cc(Oc2nccn3cccc23)ccc1-c1cccc2nccn12
[1]
  pEC50: 8.11
[2]
  Emax: 78%
[3]
  Activity: inactive
[4]
  Emax: inactive

## Oc1cc2c(cc1O)[C@H]1c3ccccc3CN[C@@H]1CC2 (racemic)
[7]
  fold change (FC): 7.5

## Cc1cc(-c2cccc3nccn23)ccc1Oc1nccc2occc12
[1]
  pEC50: 6.28
[2]
  Emax: 29%
[3]
  Activity: inactive
[4]
  Emax: inactive

## CCOc1ncnc(C)c1-c1ccc(Oc2nccc3occc23)cc1C
[1]
  pEC50: 7.92
[2]
  Emax: 67%
[5]
  pEC50: < 5.00

## Cc1cc(Oc2nccc3occc23)ccc1-c1nc(N)cnc1C
[1]
  pEC50: 7.66
[2]
  Emax: 91%
[5]
  pEC50: < 5.00

## Cc1cc(N(CC2CC2)c2nccc3occc23)ccc1-c1c(C)ncc2nccn12
[1]
  pEC50: 6.49
[2]
  Emax: 78%
[3]
  Activity: inactive
[4]
  Emax: inactive

## Cc1ncc2nccn2c1-c1ccc(Oc2nccc3occc23)cc1N
[1]
  pEC50: 8.89
[2]
  Emax: 104%
[5]
  pEC50: 6.68
[6]
  Emax: 81%
[7]
  fold change (FC): 2.7

## Cc1cc(-c2c(C)ncc3nccn23)ccc1Oc1nccc2occc12
[1]
  pEC50: 6.21
[2]
  Emax: 62%
[3]
  Activity: inactive
[4]
  Emax: inactive

## Cc1cc(Oc2nccc3ccccc23)ccc1-c1c(C)ncc2nccn12
[1]
  pEC50: 7.82
[2]
  Emax: 82%
[5]
  pEC50: < 5.00

## Nc1cc(Oc2nccc3occc23)ccc1-c1cccc2nccn12
[1]
  pEC50: 8.00
[2]
  Emax: 91%
[5]
  pEC50: 6.10
[6]
  Emax: 54%
[7]
  fold change (FC): 1.7
[10]
  Cmax: 100 µM
[11]
  Cmax: 100 µM
[12]
  Activity: Non-Toxic
[13]
  BPR: 1.2 to 1.6

## Cc1cc(Nc2nccc3occc23)ccc1-c1c(C)ncc2nccn12
[1]
  pEC50: 7.80
[2]
  Emax: 98%
[5]
  pEC50: < 5.00

## COc1ccc(-c2ccc(Oc3nccc4occc34)cc2C)c(C)n1
[1]
  pEC50: 7.11
[2]
  Emax: 80%
[5]
  pEC50: < 5.00

## Cc1cc(Oc2nccc(O)c2C)ccc1-c1c(C)ncc2nccn12
[1]
  pEC50: 6.80
[2]
  Emax: 34%
[3]
  Activity: inactive
[4]
  Emax: inactive
